Source: ChEMBL document CHEMBL1158483, “N-O-isopropyl sulfonamido-based hydroxamates: design, synthesis and biological evaluation of selective matrix metalloproteinase-13 inhibitors as potential therapeutic agents for osteoarthritis” (J Med Chem, 2009)
The source made the active and inactive calls. The rule behind the calls is not given here.

Assays:
[1] = target: Matrix metalloproteinase-14 (Homo sapiens, UniProt P50281); experiment: Inhibition of human recombinant MMP14
How it was run: (§1)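 Human recombinant enzymes in Tris 50 mM pH 7.5, NaCl 150 mM, CaCl2 10 mM, Brij 35 0.05%, DMSO 1%. Final enzyme: MMP-1 2.0 nM, MMP-2 2.9, MMP-3 5, MMP-8 1.5, MMP-9 2.7, MMP-14 cd 1, MMP-16 cd 15, TACE 7.5 nM. Pro-MMP-1/-2/-8 activated with APMA 2 mM, pro-MMP-9 with APMA 1 mM, each 1 h at 37 °C. Pro-MMP-3 activated with trypsin 5 µg/mL for 30 min at 37 °C, then soybean trypsin inhibitor.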

[2] = target: Neutrophil collagenase (Homo sapiens, UniProt P22894); experiment: Inhibition of MMP8; how it was run: as §1
Chain of Neutrophil collagenase (P22894 whole entry): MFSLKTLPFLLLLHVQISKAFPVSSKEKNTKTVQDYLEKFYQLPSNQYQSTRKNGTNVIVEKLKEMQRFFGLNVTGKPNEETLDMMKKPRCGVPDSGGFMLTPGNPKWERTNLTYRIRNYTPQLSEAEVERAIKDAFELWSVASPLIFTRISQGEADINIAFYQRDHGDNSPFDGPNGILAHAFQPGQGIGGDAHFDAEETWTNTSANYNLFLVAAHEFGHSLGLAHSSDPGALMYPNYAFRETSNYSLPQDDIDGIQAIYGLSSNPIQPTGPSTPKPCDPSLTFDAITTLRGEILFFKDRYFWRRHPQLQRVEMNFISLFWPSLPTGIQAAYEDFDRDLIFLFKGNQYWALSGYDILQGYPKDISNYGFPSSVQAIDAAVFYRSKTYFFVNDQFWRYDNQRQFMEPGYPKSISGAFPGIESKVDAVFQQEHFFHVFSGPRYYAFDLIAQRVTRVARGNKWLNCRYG

[3] = target: 72 kDa type IV collagenase (Homo sapiens, UniProt P08253); experiment: Inhibition of MMP2; how it was run: as §1
Chain of 72 kDa type IV collagenase (P08253 whole entry): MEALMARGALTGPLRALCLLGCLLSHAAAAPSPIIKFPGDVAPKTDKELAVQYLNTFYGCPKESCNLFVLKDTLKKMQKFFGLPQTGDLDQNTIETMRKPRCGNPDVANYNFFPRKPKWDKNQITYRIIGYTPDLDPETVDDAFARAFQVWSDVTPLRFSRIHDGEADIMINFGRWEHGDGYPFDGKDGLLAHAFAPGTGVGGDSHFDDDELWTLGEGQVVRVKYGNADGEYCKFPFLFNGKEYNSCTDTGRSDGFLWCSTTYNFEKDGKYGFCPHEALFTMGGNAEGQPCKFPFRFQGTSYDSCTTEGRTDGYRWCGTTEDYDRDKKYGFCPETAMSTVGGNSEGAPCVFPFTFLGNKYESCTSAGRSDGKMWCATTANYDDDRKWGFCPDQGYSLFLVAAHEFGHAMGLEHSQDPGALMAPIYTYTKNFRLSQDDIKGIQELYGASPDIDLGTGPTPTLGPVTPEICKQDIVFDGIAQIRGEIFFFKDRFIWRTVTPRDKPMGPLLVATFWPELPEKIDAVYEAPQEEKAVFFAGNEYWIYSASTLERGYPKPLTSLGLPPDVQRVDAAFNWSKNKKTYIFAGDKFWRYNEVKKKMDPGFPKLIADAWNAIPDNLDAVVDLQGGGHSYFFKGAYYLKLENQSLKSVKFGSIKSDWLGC

[4] = target: Matrix metalloproteinase-9 (Homo sapiens, UniProt P14780); experiment: Inhibition of MMP9; how it was run: as §1
Chain of Matrix metalloproteinase-9 (P14780 whole entry): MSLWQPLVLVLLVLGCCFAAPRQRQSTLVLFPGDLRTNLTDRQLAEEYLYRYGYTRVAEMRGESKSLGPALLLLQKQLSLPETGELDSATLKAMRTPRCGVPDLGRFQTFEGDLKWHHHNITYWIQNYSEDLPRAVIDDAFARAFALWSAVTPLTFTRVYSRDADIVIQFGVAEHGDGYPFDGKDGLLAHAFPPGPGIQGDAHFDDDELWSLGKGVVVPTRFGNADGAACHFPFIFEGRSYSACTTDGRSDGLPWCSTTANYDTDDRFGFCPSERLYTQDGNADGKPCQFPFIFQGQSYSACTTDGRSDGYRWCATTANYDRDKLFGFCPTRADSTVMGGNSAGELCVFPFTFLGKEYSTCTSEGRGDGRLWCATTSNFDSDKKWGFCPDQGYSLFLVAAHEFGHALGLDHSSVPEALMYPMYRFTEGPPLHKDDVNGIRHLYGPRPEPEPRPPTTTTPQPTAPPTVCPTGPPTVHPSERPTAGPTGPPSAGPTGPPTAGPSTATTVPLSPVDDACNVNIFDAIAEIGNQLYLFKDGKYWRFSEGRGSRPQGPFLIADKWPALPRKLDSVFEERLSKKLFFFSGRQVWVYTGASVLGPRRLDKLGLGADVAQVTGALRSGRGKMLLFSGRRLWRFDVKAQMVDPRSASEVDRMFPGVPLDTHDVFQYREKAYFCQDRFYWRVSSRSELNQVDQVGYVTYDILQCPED

[5] = target: Stromelysin-1 (Homo sapiens, UniProt P08254); experiment: Inhibition of MMP3; how it was run: as §1
Chain of Stromelysin-1 (P08254 whole entry): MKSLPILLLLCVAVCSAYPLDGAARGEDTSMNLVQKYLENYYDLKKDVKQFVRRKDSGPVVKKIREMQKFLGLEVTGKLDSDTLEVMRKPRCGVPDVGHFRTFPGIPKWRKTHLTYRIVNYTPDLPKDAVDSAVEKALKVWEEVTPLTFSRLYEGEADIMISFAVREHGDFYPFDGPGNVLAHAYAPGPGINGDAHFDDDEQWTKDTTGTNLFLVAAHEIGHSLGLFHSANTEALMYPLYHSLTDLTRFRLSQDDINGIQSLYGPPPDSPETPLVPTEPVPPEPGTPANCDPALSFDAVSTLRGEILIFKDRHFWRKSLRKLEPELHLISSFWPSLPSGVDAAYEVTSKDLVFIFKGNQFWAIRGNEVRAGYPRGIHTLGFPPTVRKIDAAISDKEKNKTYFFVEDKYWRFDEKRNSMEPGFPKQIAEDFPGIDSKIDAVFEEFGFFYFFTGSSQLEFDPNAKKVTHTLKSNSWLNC

[6] = target: T1, Interstitial collagenase (Homo sapiens, UniProt P03956); experiment: Inhibition of MMP1; how it was run: as §1
T1 sequence (P03956 whole entry): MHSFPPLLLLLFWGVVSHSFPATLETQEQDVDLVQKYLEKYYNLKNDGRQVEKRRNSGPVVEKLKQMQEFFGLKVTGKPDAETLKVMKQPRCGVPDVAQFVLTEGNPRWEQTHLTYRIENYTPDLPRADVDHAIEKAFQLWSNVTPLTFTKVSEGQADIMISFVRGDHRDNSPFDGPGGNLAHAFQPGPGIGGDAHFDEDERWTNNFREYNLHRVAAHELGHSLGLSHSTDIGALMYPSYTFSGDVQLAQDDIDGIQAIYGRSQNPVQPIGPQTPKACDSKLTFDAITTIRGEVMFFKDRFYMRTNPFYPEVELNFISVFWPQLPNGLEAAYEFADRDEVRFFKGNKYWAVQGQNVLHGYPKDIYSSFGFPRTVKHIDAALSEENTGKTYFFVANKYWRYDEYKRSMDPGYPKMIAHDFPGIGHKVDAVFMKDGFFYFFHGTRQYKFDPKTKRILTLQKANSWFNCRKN

[7] = target: T2, Collagenase 3 (Homo sapiens, UniProt P45452); experiment: Inhibition of MMP13
[8] = target: T2, Collagenase 3; experiment: Inhibition of MMP13-mediated collagen degradation by SDS-PAGE
[9] = target: T1, Interstitial collagenase; experiment: Inhibition of MMP1-mediated collagen degradation by SDS-PAGE
How it was run: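 Full-length MMP-1 (0.5 nM) preincubated with inhibitor (0–10 µM) for 2 h at 25 °C in Tris-HCl 50 mM pH 7.5, NaCl 150 mM, CaCl2 5 mM, Brij-35 0.05%, NaN3 0.02%. Guinea-pig skin acid-soluble collagen (final 1.35 mg/mL) added, 16 h at 25 °C, stopped with EDTA. Full-length and 3/4-fragment α2 chains quantified by densitometry after 7.5% SDS-PAGE with Coomassie stain; IC50 derived.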

[10] = target: Disintegrin and metalloproteinase domain-containing protein 17 (Homo sapiens, UniProt P78536); experiment: Inhibition of TACE; how it was run: as §1
Chain of Disintegrin and metalloproteinase domain-containing protein 17 (P78536 whole entry, the tested form may be a part): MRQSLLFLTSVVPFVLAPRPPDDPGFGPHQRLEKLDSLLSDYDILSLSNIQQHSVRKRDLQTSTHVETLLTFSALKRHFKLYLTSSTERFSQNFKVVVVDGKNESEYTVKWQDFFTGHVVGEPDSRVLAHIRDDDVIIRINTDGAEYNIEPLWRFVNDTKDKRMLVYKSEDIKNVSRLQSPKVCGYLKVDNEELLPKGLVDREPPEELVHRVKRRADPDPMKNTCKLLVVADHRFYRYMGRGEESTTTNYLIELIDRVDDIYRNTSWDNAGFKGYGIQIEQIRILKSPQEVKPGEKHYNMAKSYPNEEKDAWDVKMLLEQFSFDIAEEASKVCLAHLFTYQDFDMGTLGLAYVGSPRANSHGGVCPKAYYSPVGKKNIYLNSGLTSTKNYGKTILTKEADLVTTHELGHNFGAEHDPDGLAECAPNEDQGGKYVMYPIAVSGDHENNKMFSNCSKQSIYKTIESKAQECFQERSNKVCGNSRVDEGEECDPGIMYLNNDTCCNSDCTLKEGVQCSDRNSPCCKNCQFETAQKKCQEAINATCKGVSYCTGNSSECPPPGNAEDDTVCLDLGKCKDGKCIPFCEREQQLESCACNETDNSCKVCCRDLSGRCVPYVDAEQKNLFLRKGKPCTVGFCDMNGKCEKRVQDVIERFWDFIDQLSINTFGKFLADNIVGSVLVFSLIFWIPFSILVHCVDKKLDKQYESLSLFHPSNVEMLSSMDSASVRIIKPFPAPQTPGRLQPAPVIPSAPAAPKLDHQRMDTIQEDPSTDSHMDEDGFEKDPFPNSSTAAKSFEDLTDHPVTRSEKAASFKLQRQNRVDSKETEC

[11] = target: Matrix metalloproteinase-16 (Homo sapiens, UniProt P51512); experiment: Inhibition of human recombinant MMP16; how it was run: as §1
Chain of Matrix metalloproteinase-16 (P51512 whole entry): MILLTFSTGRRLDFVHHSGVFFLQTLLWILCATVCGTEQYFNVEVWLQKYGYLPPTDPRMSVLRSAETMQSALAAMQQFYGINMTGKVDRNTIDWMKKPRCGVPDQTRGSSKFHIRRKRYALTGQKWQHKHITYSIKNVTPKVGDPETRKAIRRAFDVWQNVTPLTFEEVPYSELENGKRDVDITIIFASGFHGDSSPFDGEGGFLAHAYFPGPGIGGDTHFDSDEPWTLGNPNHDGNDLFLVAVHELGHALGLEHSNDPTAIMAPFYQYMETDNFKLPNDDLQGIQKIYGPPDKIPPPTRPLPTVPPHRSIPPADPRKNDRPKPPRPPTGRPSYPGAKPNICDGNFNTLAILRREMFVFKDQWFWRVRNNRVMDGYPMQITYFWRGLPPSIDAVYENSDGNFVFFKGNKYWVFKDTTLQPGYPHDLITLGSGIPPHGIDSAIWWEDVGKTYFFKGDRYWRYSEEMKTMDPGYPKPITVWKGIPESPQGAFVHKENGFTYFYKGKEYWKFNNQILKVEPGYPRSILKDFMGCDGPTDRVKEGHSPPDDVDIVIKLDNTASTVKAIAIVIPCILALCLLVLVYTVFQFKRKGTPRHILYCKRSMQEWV

[12] = species: Sus scrofa; experiment: Inhibition of MMP13-mediated collagen degradation in long term IL-1-alpha-stimulated pig articular cartilage explant culture assessed as hydroxyproline release at 10 uM
How it was run: (§2)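 Porcine metacarpophalangeal cartilage explants from 3–9-month pigs were rested 24 h with serum, then 3 days serum-free. They were stimulated with IL-1α 10 ng/mL plus inhibitor at 0.1, 1 or 10 µM in serum-free DMEM, with medium changed every 3–4 days. Hydroxyproline was measured in the medium after 6 N HCl hydrolysis, using chloramine T/DMBA and absorbance at 560 nm against a standard curve. Cumulative release was corrected for unstimulated background.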

[13] = species: Sus scrofa; experiment: Inhibition of MMP13-mediated collagen degradation in long term IL-1-alpha-stimulated pig articular cartilage explant culture assessed as hydroxyproline release; how it was run: as §2
[14] = species: Sus scrofa; experiment: Inhibition of MMP13-mediated collagen degradation in long term IL-1-alpha-stimulated pig articular cartilage explant culture assessed as hydroxyproline release at 1 uM; how it was run: as §2

IC50 [1]	IC50 [2]	IC50 [3]	IC50 [4]	IC50 [5]	IC50 [6]	IC50 [7]	IC50 [8]	IC50 [9]	Ki [3]	IC50 [10]	IC50 [11]	Ki [7]	inhibition [12]	Structure (SMILES)	inhibition [13]	inhibition [14]
590 nM	66 nM	26 nM	110 nM	1200 nM	59000 nM	63 nM	–	–	–	–	–	–	–	CC(C)ON(CC(=O)NO)S(=O)(=O)c1ccc(Oc2ccccc2)cc1	–	–
530 nM	48 nM	12 nM	34 nM	920 nM	4800 nM	39 nM	9.4 nM	4100 nM	–	–	–	–	–	CC(C)CN(CC(=O)NO)S(=O)(=O)c1ccc(-c2ccccc2)cc1	–	–
2800 nM	3600 nM	74 nM	2300 nM	710 nM	5600 nM	41 nM	–	–	–	–	–	–	–	CC(C)ON(CC(=O)NO)S(=O)(=O)c1ccc(/C=C/c2ccc(-c3ccccc3)cc2)cc1	–	–
3400 nM	1700 nM	40 nM	1100 nM	1800 nM	13000 nM	19 nM	–	–	25 nM	35000 nM	15000 nM	8.2 nM	–	CC(C)ON(CC(=O)NO)S(=O)(=O)c1ccc(-c2ccc(OCc3ccc(Cl)cc3)cc2)cc1	–	–
1000 nM	65 nM	4.2 nM	160 nM	1800 nM	13000 nM	10 nM	–	–	3.8 nM	–	–	5.8 nM	–	COc1ccc(-c2ccc(S(=O)(=O)N(CC(=O)NO)OC(C)C)cc2)cc1	–	–
2400 nM	140 nM	56 nM	680 nM	4300 nM	> 10000 nM	91 nM	–	–	–	–	–	–	–	CCc1ccc(-c2ccc(S(=O)(=O)N(CC(=O)NO)OC(C)C)s2)cc1	–	–
2300 nM	260 nM	–	–	5900 nM	12000 nM	45 nM	25 nM	2900 nM	13 nM	> 100000 nM	900 nM	20 nM	Active	CC(C)ON(CC(=O)NO)S(=O)(=O)c1ccc(-c2ccccc2)cc1	Dose-dependent effect	–
5500 nM	560 nM	5.5 nM	44 nM	1600 nM	11000 nM	15 nM	–	–	–	–	–	–	–	CCCCOc1ccc(-c2ccc(S(=O)(=O)N(CC(=O)NO)OC(C)C)cc2)cc1	–	–
6500 nM	440 nM	310 nM	3200 nM	9100 nM	20000 nM	600 nM	–	–	–	–	–	–	–	CC(C)ON(CC(=O)NO)S(=O)(=O)c1ccc(-c2ccc(F)cc2)s1	–	–
320 nM	37 nM	1.5 nM	77 nM	1300 nM	3300 nM	7.2 nM	–	–	–	–	–	–	–	CSc1ccc(-c2ccc(S(=O)(=O)N(CC(=O)NO)OC(C)C)cc2)cc1	–	–
70 nM	7 nM	2 nM	34 nM	320 nM	610 nM	2.8 nM	2.4 nM	970 nM	–	–	–	–	–	O=C(CNS(=O)(=O)c1ccc(-c2ccccc2)cc1)NO	–	–

Structure (SMILES)	IC50 [1]	IC50 [2]	IC50 [3]	IC50 [4]	IC50 [5]	IC50 [6]	IC50 [7]	IC50 [8]	IC50 [9]	Ki [3]	IC50 [10]	IC50 [11]	Ki [7]	inhibition [12]	inhibition [13]	inhibition [14]
CCCCc1ccc(C#Cc2ccc(S(=O)(=O)N(CC(=O)NO)OC(C)C)s2)cc1	11000 nM	7600 nM	360 nM	4400 nM	4300 nM	13000 nM	260 nM	–	–	–	–	–	–	–	–	–
COc1ccc(-c2ccc(S(=O)(=O)N(CC(=O)NO)OC(C)C)s2)cc1	> 1000 nM	110 nM	17 nM	250 nM	1200 nM	> 10000 nM	25 nM	–	–	–	–	–	–	–	–	–
CC(C)ON([C@@H](C(=O)NO)C(C)C)S(=O)(=O)c1ccc(-c2ccc(OCc3ccc(Cl)cc3)cc2)cc1	14000 nM	63 nM	9.6 nM	69 nM	180 nM	48000 nM	3 nM	1.4 nM	15000 nM	54 nM	> 100000 nM	5000 nM	29 nM	–	Dose-dependent effect	Active
